Reference: ChEMBL document CHEMBL5096231, “Covalently Conjugated NOD2/TLR7 Agonists Are Potent and Versatile Immune Potentiators” (J Med Chem, 2022)
Activity calls are given as the source filed them. The calls are words filed in the database; no cut-off is given here.

Assays:
[1] = Cytotoxicity against HEK-Blue hNOD2 cells assessed as reduction in metabolic activity at 10 uM incubated for 18 hrs by MTS assay; format: toxicity, cell-based; details: human, hek-blue hnod2, 18 h
Method in brief: (§1)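 Cells (HEK-Blue NOD2, RAW-Blue or freshly isolated human PBMCs) seeded in duplicate and exposed to 10 μM compound or 0.1% DMSO vehicle for 18 h at 37 °C, 5% CO2. Metabolic activity then measured by CellTiter 96 AQueous One (MTS) assay.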

[2] = Induction of activation of human CD56+ CD3- NK cells co-cultured with human PBMC cells assessed as increase in IFN-gamma expression at 1 uM incubated for 24 hrs by flow cytometry analysis (reference value: 0.04%); format: functional, Natural killer cell
[3] = Cytotoxicity against human PBMC cells assessed as reduction in metabolic activity at 10 uM incubated for 18 hrs by MTS assay; format: toxicity, cell-based; method in brief: as §1
[4] = Induction of activation of human CD56+ CD3- NK cells co-cultured with human PBMC cells assessed as increase in CD69 expression at 1 uM incubated for 24 hrs by flow cytometry analysis (reference value: 2.7%); format: functional, Natural killer cell
[5] = (§2) Induction of mouse ovalbumin specific CD4+ T cell activation assessed as increase in CD25 expression at 1 uM preincubated for 18 hrs with mouse BDMC cells in presence of ovalbumin followed by washout and further coincubated with CD4+ T cells and measured after 72 hrs by flow cytometry analysis (reference value: 10.9%); format: functional, CD4+ve Th
Method in brief: (§3)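 C57BL/6 BMDCs (GM-CSF 7 days, >90% CD11c+) pulsed 18 h with 1 μM compound, LPS 1 μg/mL or 0.1% DMSO plus OVA 50 μg/mL, washed. 1 × 10^4 BMDCs cocultured 72 h with 5 × 10^4 CFSE-labelled OT-II CD4+ or OT-I CD8+ T cells. Flow: live Thy1.2+ CD4+ or CD8+ cells scored as CD25+ CFSElow. Duplicates of two experiments.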

[6] = Induction of activation of human CD56+ CD3- NK cells co-cultured with human PBMC cells assessed as increase in CD107a expression at 1 uM incubated for 24 hrs by flow cytometry analysis (reference value: 1.5%); format: functional, Natural killer cell
[7] = Cytotoxicity against mouse RAW-Blue cells assessed as reduction in metabolic activity at 10 uM incubated for 18 hrs by MTS assay; format: toxicity, cell-based; method in brief: as §1
[8] = as §2, with “specific CD8-positive” for “specific CD4+”, “value: 12.6%)” for “value: 10.9%)”; format: functional; method in brief: as §3
[9] = test system: CD4+ve Th; test: Induction of mouse ovalbumin specific CD4+ T cell activation assessed as increase in IL-17A expression at 1 uM preincubated for 18 hrs with mouse BDMC cells in presence of ovalbumin followed by washout and further coincubated with CD4+ T cells and measured after 72 hrs; format: functional, cell-based
Method in brief: (§4)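 Supernatants taken after the 72 h coculture of washed BMDCs (18 h pretreatment with 1 μM compound, LPS 1 μg/mL or vehicle, plus OVA 50 μg/mL) with OT-II CD4+ or OT-I CD8+ T cells. Cytokines measured by mouse Th1/Th2/Th17 cytometric bead array. Duplicates of two independent experiments, mean ± SEM.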

[10] = test system: PBMC; test: Upregulation of CXCL9 gene transcription in human PBMC cells at 1 uM incubated for 18 hrs by KEGG analysis; format: functional, cell-based
Method in brief: (§5)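 PBMCs from three donors (2 × 10^6 cells/mL) exposed to 1 μM compound or 0.1% DMSO for 18 h at 37 °C. mRNA isolated, amplified, sequenced. DESeq2 differential expression, FDR <0.05 and fold change >2 or <0.5 versus vehicle; gene lists used for Metascape/KEGG enrichment.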

[11] = test system: PBMC; test: Upregulation of IL-26 gene transcription in human PBMC cells at 1 uM incubated for 18 hrs by KEGG analysis; format: functional, cell-based; method in brief: as §5
[12] = test system: PBMC; test: Upregulation of Tbx21 gene transcription in human PBMC cells at 1 uM incubated for 18 hrs by KEGG analysis; format: functional, cell-based; method in brief: as §5
[13] = test system: PBMC; test: Upregulation of IFN-gamma gene transcription in human PBMC cells at 1 uM incubated for 18 hrs by KEGG analysis; format: functional, cell-based; method in brief: as §5
[14] = test system: CD8-positive T cell; test: Induction of mouse ovalbumin specific CD8-positive T cell activation assessed as increase in IL-17A expression at 1 uM preincubated for 18 hrs with mouse BDMC cells in presence of ovalbumin followed by washout and further coincubated with CD4+ T cells and measured after 72 hrs; format: functional, cell-based; method in brief: as §4
[15] = test system: PBMC; test: Immunostimulatory activity in human PBMC cells assessed as increase in IL-8 production at 1 uM incubated for 18 hrs by flow cytometry analysis; format: functional, cell-based
Method in brief: (§6)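 PBMCs at 1 × 10^6 cells/mL treated with compound (1 μM), LPS (1 μg/mL) or 0.1% DMSO vehicle; cell-free supernatants collected after 18 h at 37 °C, 5% CO2. Cytokines quantified by human inflammatory cytokine bead array on flow cytometry with recombinant standard curves. Four independent experiments, mean ± SEM.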

[16] = test system: K562; test: Cytotoxicity against human K562 cells cocultured with human PBMC cells assessed as inhibition of cell proliferation at 0.01 to 1 uM incubated with PBMC cells for 18 hrs followed by co-incubation with K562 cells for 4 hrs by SYTOX blue staining based flow cytometric analysis; format: functional; details: dose 0.01-1 µM
Method in brief: (§7)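 Human PBMCs (Ficoll-isolated, healthy donors) pretreated 18 h in duplicate with compound (1 nM–1 μM) or 0.1% DMSO. CFSE-labelled K562 or MEC1 target cells then added, effector:target 40:1, 4 h at 37 °C. Sytox blue staining, flow cytometry; CFSE+Sytox+ cells counted as dead. Expressed relative to vehicle; three independent experiments, mean ± SEM.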

[17] = test system: PBMC; test: Upregulation of CXCL11 gene transcription in human PBMC cells at 1 uM incubated for 18 hrs by KEGG analysis; format: functional, cell-based; method in brief: as §5
[18] = test system: Mus musculus; test: Immuno-adjuvant activity in NIH/OlaHsd mouse assessed as increase in ovalbumin specific IgG production in sera at 50 ug, sc administered on day 0 and as booster dose on day 21 and 28 measured 7 days post last dose by ELISA; format: functional, organism-based; details: dose 50.0 µg, time 35.0 day
[19] = test system: PBMC; test: Immunostimulatory activity in human PBMC cells assessed as increase in IL-6 production at 1 uM incubated for 18 hrs by flow cytometry analysis; format: functional, cell-based; method in brief: as §6
[20] = test system: Mus musculus; test: Immuno-adjuvant activity in NIH/OlaHsd mouse assessed as increase in ovalbumin specific Th1 associated IgG2a production in sera at 50 ug, sc administered on day 0 and as booster dose on day 21 and 28 measured 7 days post last dose by ELISA; format: functional, organism-based; details: dose 50.0 µg, time 35.0 day
[21] = test system: PBMC; test: Immunostimulatory activity in human PBMC cells assessed as increase in IL-10 production at 1 uM incubated for 18 hrs by flow cytometry analysis; format: functional, cell-based; method in brief: as §6
[22] = test system: RAW-Blue; test: Activation of NF-kappaB transcriptional activity in mouse RAW-Blue cells expressing NOD2 and TLR7 at 1 uM incubated for 18 hrs by quanti-blue/SEAP-based spectrophotometry analysis; format: cell-based; details: filed as activator
Method in brief: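 RAW-Blue cells pretreated 1 h with NOD2 antagonist SG84 (5 μM), TLR7 antagonist M5049 (1 μM), both, or neither, then given compound or 0.1% DMSO vehicle; 18 h at 37 °C, 5% CO2 in growth medium without Normocin/Zeocin. Supernatant mixed with QUANTI-Blue for 2 h at 37 °C, SEAP read at 630 nm. Activity relative to vehicle; three independent experiments, mean ± SEM.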

[23] = test system: CD8-positive T cell; test: Induction of mouse ovalbumin specific CD8-positive T cell activation assessed as increase in IL-6 expression at 1 uM preincubated for 18 hrs with mouse BDMC cells in presence of ovalbumin followed by washout and further coincubated with CD4+ T cells and measured after 72 hrs; format: functional, cell-based; method in brief: as §4
[24] = test system: PBMC; test: Immunostimulatory activity in human PBMC cells assessed as increase in IL-1beta production at 1 uM incubated for 18 hrs by flow cytometry analysis; format: functional, cell-based; method in brief: as §6
[25] = test system: CD4+ve Th; test: Induction of mouse ovalbumin specific CD4+ T cell activation assessed as increase in IFN-gamma expression at 1 uM preincubated for 18 hrs with mouse BDMC cells in presence of ovalbumin followed by washout and further coincubated with CD4+ T cells and measured after 72 hrs; format: functional, cell-based; method in brief: as §4
[26] = test system: PBMC; test: Upregulation of IL12B gene transcription in human PBMC cells at 1 uM incubated for 18 hrs by KEGG analysis; format: functional, cell-based; method in brief: as §5
[27] = test system: PBMC; test: Immunostimulatory activity in human PBMC cells assessed as increase in TNF production at 1 uM incubated for 18 hrs by flow cytometry analysis; format: functional, cell-based; method in brief: as §6
[28] = test system: CD4+ve Th; test: Induction of mouse ovalbumin specific CD4+ T cell activation assessed as increase in IL-6 expression at 1 uM preincubated for 18 hrs with mouse BDMC cells in presence of ovalbumin followed by washout and further coincubated with CD4+ T cells and measured after 72 hrs; format: functional, cell-based; method in brief: as §4
[29] = test system: CD4+ve Th; test: Induction of mouse ovalbumin specific CD4+ T cell activation assessed as increase in TNF expression at 1 uM preincubated for 18 hrs with mouse BDMC cells in presence of ovalbumin followed by washout and further coincubated with CD4+ T cells and measured after 72 hrs; format: functional, cell-based; method in brief: as §4
[30] = test system: PBMC; test: Immunostimulatory activity in human PBMC cells assessed as increase in IL12p70 production at 1 uM incubated for 18 hrs by flow cytometry analysis; format: functional, cell-based; method in brief: as §6
[31] = test system: CD8-positive T cell; test: Induction of mouse ovalbumin specific CD8-positive T cell activation assessed as increase in IFN-gamma expression at 1 uM preincubated for 18 hrs with mouse BDMC cells in presence of ovalbumin followed by washout and further coincubated […] and measured after 72 hrs; format: functional, cell-based; method in brief: as §4
[32] = test system: PBMC; test: Upregulation of IL-17A gene transcription in human PBMC cells at 1 uM incubated for 18 hrs by KEGG analysis; format: functional, cell-based; method in brief: as §5
[33] = test system: Mus musculus; test: Immuno-adjuvant activity in NIH/OlaHsd mouse assessed as increase in ovalbumin specific Th2 associated IgG1 production in sera at 50 ug, sc administered on day 0 and as booster dose on day 21 and 28 measured 7 days post last dose by ELISA; format: functional, organism-based; details: dose 50.0 µg, time 35.0 day
[34] = test system: PBMC; test: Upregulation of IL-17F gene transcription in human PBMC cells at 1 uM incubated for 18 hrs by KEGG analysis; format: functional, cell-based; method in brief: as §5
[35] = test system: PBMC; test: Upregulation of IL-22 gene transcription in human PBMC cells at 1 uM incubated for 18 hrs by KEGG analysis; format: functional, cell-based; method in brief: as §5
[36] = test system: PBMC; test: Upregulation of IL12A gene transcription in human PBMC cells at 1 uM incubated for 18 hrs by KEGG analysis; format: functional, cell-based; method in brief: as §5
[37] = test system: PBMC; test: Upregulation of CXCL10 gene transcription in human PBMC cells at 1 uM incubated for 18 hrs by KEGG analysis; format: functional, cell-based; method in brief: as §5
[38] = test system: CD8-positive T cell; test: Induction of mouse ovalbumin specific CD8-positive T cell activation assessed as increase in TNF expression at 1 uM preincubated for 18 hrs with mouse BDMC cells in presence of ovalbumin followed by washout and further coincubated with CD4+ T cells and measured after 72 hrs; format: functional, cell-based; method in brief: as §4
[39] = test system: MEC1; test: Cytotoxicity against human MEC1 cells cocultured with human PBMC cells assessed as inhibition of cell proliferation at 0.01 to 1 uM incubated with PBMC cells for 18 hrs followed by co-incubation with MEC-1 cells for 4 hrs by SYTOX blue staining based flow cytometric analysis; format: functional; details: dose 0.01-1 µM; method in brief: as §7

With CCCCOc1nc(N)c2nc(O)n(Cc3ccc(C(=O)O)cc3)c2n1 the Activity [1] was “Non-Toxic”, the Activity [2] was 0.05% and the Activity [3] was “Non-Toxic”. For the same compound, the Activity [4] was 3.3%, the Activity [5] was 25.8% and the Activity [6] was 1.7%. For the same compound, the Activity [7] was “Non-Toxic” and the Activity [8] was 17.6%.

For CCCCOc1nc(N)c2nc(O)n(Cc3ccc(C(=O)NCCOCCNC(=O)CC[C@@H](NC(=O)[C@@H](NC(=O)CNC(=O)/C=C/c4ccc(O)c(OC)c4)C(C)C)C(=O)OCC)cc3)c2n1, the Activity [9] was “Active”, the Activity [10] was “Active” and the Activity [11] was “Active”. For the same compound, the Activity [12] was “Active”, the Activity [1] was “Non-Toxic” and the Activity [2] was 4.5%. The Activity [13] was “Active”, the Activity [3] was “Non-Toxic” and the Activity [4] was 93%. For the same compound, the Activity [14] was “Active”, the Activity [15] was “Active” and the Activity [16] was “Active”. The Activity [17] was “Active”, the Activity [5] was 28.9% and the Activity [18] was “Active”. The Activity [6] was 4.7%, the Activity [19] was “Active” and the Activity [20] was “Active”. The Activity [7] was “Non-Toxic”, the Activity [21] was “Active” and the Activity [22] was “Active”. The Activity [23] was “Active”, the Activity [24] was “Active” and the Activity [25] was “Active”. The Activity [26] was “Active”, the Activity [27] was “Active” and the Activity [28] was “Active”. The Activity [29] was “Active”, the Activity [30] was “Active” and the Activity [31] was “Active”. The Activity [32] was “Active”, the Activity [33] was “Active” and the Activity [34] was “Active”. For the same compound, the Activity [35] was “Active”, the Activity [8] was 54.5% and the Activity [36] was “Active”. For the same compound, the Activity [37] was “Active”, the Activity [38] was “Active” and the Activity [39] was “Active”.
